Results on 1 compound are retold here after ChEMBL document CHEMBL3407343, “Functionalized tetrahydro-1H-pyrido[4,3-b]indoles: a novel chemotype with Sirtuin 2 inhibitory activity” (Eur J Med Chem, 2015).

Test [1] has as its target T1, NAD-dependent protein deacetylase sirtuin-1 (Homo sapiens) (UniProt Q96EB6).
T1 sequence (whole entry): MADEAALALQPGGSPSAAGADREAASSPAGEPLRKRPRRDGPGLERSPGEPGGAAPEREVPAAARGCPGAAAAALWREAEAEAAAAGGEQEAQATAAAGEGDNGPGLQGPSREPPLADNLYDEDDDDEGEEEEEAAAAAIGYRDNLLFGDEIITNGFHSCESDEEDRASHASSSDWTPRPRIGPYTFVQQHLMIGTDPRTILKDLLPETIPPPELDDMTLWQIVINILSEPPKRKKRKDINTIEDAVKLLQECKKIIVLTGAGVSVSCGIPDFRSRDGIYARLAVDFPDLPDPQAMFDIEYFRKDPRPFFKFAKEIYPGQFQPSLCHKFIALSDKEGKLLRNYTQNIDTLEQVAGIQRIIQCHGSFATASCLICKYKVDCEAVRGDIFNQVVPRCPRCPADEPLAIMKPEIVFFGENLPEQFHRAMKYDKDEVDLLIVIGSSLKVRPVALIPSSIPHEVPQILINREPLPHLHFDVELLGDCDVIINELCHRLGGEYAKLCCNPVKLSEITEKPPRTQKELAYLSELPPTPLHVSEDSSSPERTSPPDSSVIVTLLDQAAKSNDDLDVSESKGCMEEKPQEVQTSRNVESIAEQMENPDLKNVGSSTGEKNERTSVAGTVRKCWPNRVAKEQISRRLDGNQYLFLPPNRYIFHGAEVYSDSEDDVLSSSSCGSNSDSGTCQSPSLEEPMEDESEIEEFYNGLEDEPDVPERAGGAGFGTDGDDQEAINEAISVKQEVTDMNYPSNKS
Nature of the test: Inhibition of human recombinant SIRT1 assessed as deacetylation of N-acetyl lysine residue in p53 (317 to 320) at 10 uM after 30 mins by luciferase-mediated luminescence assay relative to control. In short, it runs like this: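 Recombinant human SIRT1 at 0.1 unit/well, with the enzyme amount chosen from the mid-linear range of a signal-to-noise titration, in Sirt-Glo buffer. Serially diluted inhibitor in DMSO covers a 10^3-fold range, with 2.5% DMSO final. The single-point screen is at a fixed 10 µM. Enzyme and inhibitor were agitated 30 min at 25 °C, then Sirt-Glo reagent added and shaken another 30 min at 25 °C before luminescence was read. Activity is % of the enzyme-only control after blank subtraction. IC50 comes from a sigmoidal fit of % activity against log concentration, run in triplicate across ≥2 independent experiments.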

In test [2] the target is T2, NAD-dependent protein deacetylase sirtuin-1 (Homo sapiens, UniProt Q96EB6).
T2 sequence (Q96EB6 whole entry): T1 sequence (whole entry)
Nature of the test: Inhibition of human recombinant SIRT1 assessed as deacetylation of N-acetyl lysine residue in p53 (317 to 320) after 30 mins by luciferase-mediated luminescence assay.

The target in test [3] is T3, NAD-dependent protein deacetylase sirtuin-2 (Homo sapiens, UniProt Q8IXJ6).
T3 sequence (Q8IXJ6 whole entry): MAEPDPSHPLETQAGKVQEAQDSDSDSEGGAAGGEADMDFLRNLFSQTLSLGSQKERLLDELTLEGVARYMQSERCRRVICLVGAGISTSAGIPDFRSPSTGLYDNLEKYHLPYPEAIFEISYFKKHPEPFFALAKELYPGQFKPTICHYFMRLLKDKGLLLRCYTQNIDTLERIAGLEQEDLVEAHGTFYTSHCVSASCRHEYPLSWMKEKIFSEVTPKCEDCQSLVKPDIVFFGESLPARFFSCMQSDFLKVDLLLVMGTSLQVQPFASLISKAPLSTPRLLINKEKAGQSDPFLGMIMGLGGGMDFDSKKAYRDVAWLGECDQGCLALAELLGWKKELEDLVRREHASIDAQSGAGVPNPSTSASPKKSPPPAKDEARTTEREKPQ
The test is described as follows: Inhibition of human recombinant SIRT2 assessed as deacetylation of N-acetyl lysine residue in p53 (317 to 320) after 30 mins by luciferase-mediated luminescence assay.

For test [4], the species on record is Homo sapiens. The test is described as follows: Inhibition of protease (unknown origin) using deacetylated peptide as substrate assessed as luminescence at 10 uM after 30 mins relative to control. Further details: scale not given: the % may be the effect or the level left. An outline of the steps:
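Counter-screen without sirtuin: compound from DMSO stock diluted in Sirt-Glo buffer, then Sirt-Glo reagent added carrying non-acetylated control peptide. DMSO was 2.5% v/v. Mixed by shaking 30 min at 25 °C, then luminescence read. Result is % of control (peptide plus reagent in vehicle) after subtracting the vehicle-only blank.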

The species named for test [5] is Homo sapiens. Nature of the test: Inhibition of protease (unknown origin) using deacetylated peptide as substrate assessed as luminescence at 100 uM after 30 mins relative to control. Set-up: scale not given: the % may be the effect or the level left.
A short description of test [6]: Inhibition of luciferase (unknown origin) using deacetylated peptide as substrate assessed as luminescence at 25 uM after 30 mins relative to control. Set-up: scale not given: the % may be the effect or the level left.
In the next test the test system is HepG2. Nature of the test: Growth inhibition of human HepG2 cells after 72 hrs by MTS assay. Type of test: functional, cell-based. As to conditions: HepG2, 72 h. An outline of the steps:
(§1)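 Cells in DMEM with 10% heat-treated FBS and penicillin/streptomycin, subcultured at 85–90% confluence and used within 15 passages. Seeded 2500 cells/well and grown 24 h, then compound was added (0.5% v/v DMSO final) for 72 h at 37 °C, 5% CO2. MTS was added for 4 h in the dark and absorbance read at 490 nm. Viability is corrected for compound and vehicle blanks.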
(Formazan colour is commonly taken as a measure of viable cells.)

Test [7] concerns MDA-MB-231. The test is described as follows: Growth inhibition of human MDA-MB-231 cells after 72 hrs by MTS assay. Type of test: functional, cell-based. As to conditions: MDA-MB-231, 72 h. An outline of the steps:
as §1

For test [8], the target named is T4, NAD-dependent protein deacetylase sirtuin-2 (Homo sapiens) (UniProt Q8IXJ6).
T4 sequence (whole entry): T3 sequence (Q8IXJ6 whole entry)
Nature of the test: Inhibition of SIRT2 in human HepG2 cells assessed as increase in acetylated p53 at Lys382 and alpha-tubulin level at 2 to 4 uM after 6 hrs by Western blot analysis. Type of test: cell-based. In short, it runs like this:
(§2)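 Cells seeded at 50,000 cells/mL in high-glucose DMEM containing compound (0.5% v/v DMSO) and incubated at 37 °C, 5% CO2: HepG2 6 h, MDA-MB-231 24 h. Washed cells were lysed on ice ≥20 min in Tris/NaCl/EDTA/Triton buffer with protease and phosphatase inhibitors, then protein measured by Bradford. SDS-PAGE blots were probed overnight at 4 °C with primary antibodies and detected by HRP/ECL, with re-probing after stripping. Each blot was repeated ≥3 times.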
On the technique in general: In western blotting, separated proteins are transferred to a membrane and probed.

Test [9] addresses T4, NAD-dependent protein deacetylase sirtuin-2 (Homo sapiens). Nature of the test: (§3) Non-competitive inhibition of human recombinant SIRT2 using Z-QPK(Me)2K(Ac) as substrate assessed as decrease in maximal enzyme activity preincubated for 60 mins followed by substrate addition measured after 30 mins by double-reciprocal plot analysis in presence of 185 to 5000 uM NAD+. An outline of the steps:
(§4)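 Recombinant human SIRT2 at 0.2 unit/well, preincubated 60 min at 25 °C (400 rpm) with inhibitor at four levels including zero, 2.5% DMSO. Detection reagent (acetylated Z-QPK(Me)2K(Ac)-aminoluciferin, NAD and developer) was premixed 60 min at 37 °C, added, and incubated 30 min at 25 °C before luminescence was read. For line 17, substrate was varied (4.12–333.3 µM) at fixed NAD. For line 16, NAD was varied (four levels) at 38.5 µM substrate. Double-reciprocal plots were made, and their slopes replotted against inhibitor concentration for apparent Ki.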

Test [10] has as its target T3, NAD-dependent protein deacetylase sirtuin-2. The description is as §3. As to conditions: read-out: Ki(app). An outline of the steps: as §4
The test system of test [11] is MDA-MB-231. The test is described as follows: Induction of apoptosis in human MDA-MB-231 cells assessed as upregulation of cleaved PARP protein expression at 2 to 8 uM after 24 hrs by Western blot analysis. Type of test: functional, cell-based. In short, it runs like this: as §2

Molecules are shown by their SMILES. The source made the active and inactive calls. The calls are words filed in the database; no cut-off is given here.

`CCCCCCCCn1c2c(c3cc(-c4ccc(S(C)(=O)=O)cc4)ccc31)CNCC2`: the results for the inhibition in test [1] and in [9] were 48.5% and “Dose-dependent effect”, respectively. For the same compound, the half-inhibitory concentration (IC50) in test [2] was 16.7 µM; in test [3], 3.8 µM; in the test with HepG2, 2.1 µM; in the test with MDA-MB-231 [7], 2.1 µM. Further, the values for the Activity (in the test filed under Homo sapiens [4]; in the test filed under Homo sapiens [5]; in test [6]) were 96.5%, 94.3% and 94.9%, respectively. For the same compound, the inhibition result in [8] is “Active”. Besides, in test [10], the Ki was 3.7 µM. The outcome in the test with MDA-MB-231 [11] was Active.

In general, inhibition refers to how much of the control response was suppressed. For orientation: IC50 means the midpoint of a concentration-inhibition curve.
